ChEMBL document CHEMBL5316292 (J Med Chem, 2023)
Activity calls are given as the source filed them. The calls are words filed in the database; no cut-off is given here.

Tests used:
DU-145 = test: Antiproliferative activity against AR-negative human DU-145 cells assessed as reduction in cell viability measured after 72 hrs by MTS assay; details: DU-145, 72 h
VCaP [1] = test: Downregulation of TMPRSS2 gene levels in human VCaP cells incubated for 24 hrs by qRT-PCR analysis; format: functional, cell-based; details: dose 25-2500 nM
Procedure, shortened: (§1)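 VCaP cells grown to 50% confluence, then treated with compound or DMSO (Methods state 16 h, legend states 24 h). Total RNA isolated, cDNA made from 1 µg RNA, SYBR Green qPCR run in triplicate. Expression by ΔΔCt, normalised to GAPDH. Three independent experiments, SEM.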

VCaP [2] = test: Downregulation of PSA […] expression in human VCaP cells incubated for 24 hrs by qRT-PCR analysis; format: functional, cell-based; details: dose 25-2500 nM
Procedure, shortened: as §1

[3] = Antiproliferative activity against human Androgen-resistant 22Rv1 cells assessed as reduction in cell viability measured after 72 hrs by MTS assay; format: functional, cell-based; details: 22Rv1, 72 h
Procedure, shortened: (§2)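 MTS viability assay run in triplicate wells. Serial dilutions in DMSO were given, with DMSO as negative control and doxorubicin as positive control, and incubated 72 h. MTS reagent was added for 2 h and absorbance read at 490 nm. % cytotoxicity = (A_medium − A_treatment)/A_medium × 100. EC50 ± SD was taken from dose-response curves of at least three independent experiments.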

VCaP [4] = test: Downregulation of BRD3 mRNA levels in human VCaP cells at 25 to 2500 nM incubated for 24 hrs by qRT-PCR analysis; format: functional, cell-based; details: dose 25-2500 nM
Procedure, shortened: as §1

VCaP [5] = test: Antiproliferative activity against AR-positive human VCaP cells assessed as reduction in cell viability measured after 72 hrs by MTS assay; format: functional, cell-based
Procedure, shortened: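 VCaP cells in 96-well plates, compound serially diluted in DMSO and run in triplicate wells for 72 h. MTS reagent added for 2 h, absorbance read at 490 nm. % cytotoxicity = (A_medium − A_treatment)/A_medium × 100. EC50 and SD taken from dose-response curves, at least three independent experiments.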

[6] = Cytotoxicity against HFF cells assessed as reduction in cell viability measured after 72 hrs by MTS assay; format: toxicity, cell-based; details: human
Procedure, shortened: as §2

VCaP [7] = test: Downregulation of BRD2 mRNA levels in human VCaP cells at 25 to 2500 nM incubated for 24 hrs by qRT-PCR analysis; format: functional, cell-based; details: dose 25-2500 nM
Procedure, shortened: as §1

PC-3 [8] = test: Antiproliferative activity against androgen-insensitive human PC-3 cells assessed as reduction in cell viability measured after 72 hrs by MTS assay; format: functional, cell-based; details: PC-3, 72 h
Procedure, shortened: as §2

VCaP [9] = test: Downregulation of ERG gene levels in human VCaP cells incubated for 24 hrs by qRT-PCR analysis; format: functional, cell-based; details: dose 25-2500 nM
Procedure, shortened: as §1

VCaP [10] = test: Downregulation of AR […] expression in human VCaP cells at 25 to 2500 nM incubated for 24 hrs by qRT-PCR analysis; format: functional, cell-based; details: dose 25-2500 nM
Procedure, shortened: as §1

VCaP [11] = test: Downregulation of BRD4 mRNA levels in human VCaP cells at 25 to 2500 nM incubated for 24 hrs by qRT-PCR analysis; format: functional, cell-based; details: dose 25-2500 nM
Procedure, shortened: as §1

LNCaP = test: Antiproliferative activity against androgen-sensitive human LNCaP cells assessed as reduction in cell viability measured after 72 hrs by MTS assay; format: functional, cell-based
Procedure, shortened: as §2

[12] = biological target: T1, Bromodomain-containing protein 3 (Homo sapiens, UniProt Q15059); test: Inhibition of BRD3-BD2 (unknown origin) by fluorescence polarization assay
Procedure, shortened: (§3)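 FP competition assay using the fluorescein-labeled PCC conjugate (4 nM) as tracer. Recombinant His-tagged BRD bromodomain (20–400 nM) in 50 mM HEPES pH 7.4, 150 mM NaCl, 0.5 mM TCEP, 0.05% Tween-20. DMSO-matched serial dilutions were added and the plate incubated. Read at ex 485/em 535 nm, with G-factor zeroed on tracer alone. Triplicate data were curve-fitted, error SEM.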
Target sequence in this assay (Q15059 whole entry): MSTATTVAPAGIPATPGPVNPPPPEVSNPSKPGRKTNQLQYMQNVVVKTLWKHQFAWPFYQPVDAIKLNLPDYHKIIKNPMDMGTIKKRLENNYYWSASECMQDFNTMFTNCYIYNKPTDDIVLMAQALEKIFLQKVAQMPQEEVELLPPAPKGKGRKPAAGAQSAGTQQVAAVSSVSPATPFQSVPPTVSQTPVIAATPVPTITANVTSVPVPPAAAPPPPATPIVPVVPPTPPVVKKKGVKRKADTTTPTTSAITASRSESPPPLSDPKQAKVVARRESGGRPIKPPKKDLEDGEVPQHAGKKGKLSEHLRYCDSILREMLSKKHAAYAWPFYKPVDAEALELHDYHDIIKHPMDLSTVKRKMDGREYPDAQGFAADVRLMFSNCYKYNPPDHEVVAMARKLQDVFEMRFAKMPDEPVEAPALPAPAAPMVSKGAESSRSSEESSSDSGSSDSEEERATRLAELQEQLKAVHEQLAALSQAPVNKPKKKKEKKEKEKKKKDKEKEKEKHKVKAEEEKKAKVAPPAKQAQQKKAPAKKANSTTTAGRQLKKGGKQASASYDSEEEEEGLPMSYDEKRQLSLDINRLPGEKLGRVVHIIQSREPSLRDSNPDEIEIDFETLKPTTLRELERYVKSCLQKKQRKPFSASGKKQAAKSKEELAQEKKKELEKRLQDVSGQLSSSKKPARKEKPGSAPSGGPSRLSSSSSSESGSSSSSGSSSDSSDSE

[13] = biological target: T1, Bromodomain-containing protein 3; test: Inhibition of BRD3-BD1 (unknown origin) by fluorescence polarization assay
Procedure, shortened: as §3
Target sequence in this assay (Q15059 whole entry): as above

[14] = biological target: T2, Bromodomain-containing protein 4 (Homo sapiens, UniProt O60885); test: Inhibition of BRD4-BD2 (unknown origin) by fluorescence polarization assay
Procedure, shortened: as §3

[15] = biological target: T2, Bromodomain-containing protein 4; test: Inhibition of BRD4-BD1 (unknown origin) by fluorescence polarization assay
Procedure, shortened: as §3

[16] = Cytotoxicity against human WI-38 cells assessed as reduction in cell viability measured after 72 hrs by MTS assay; format: toxicity, cell-based
Procedure, shortened: as §2

PC-3 [17] = test: Cytotoxicity against human PC-3 cells assessed as reduction in cell viability measured after 5 days by Cell-Titer glo assay; format: functional, cell-based; details: PC-3, 120 h
[18] = biological target: T2, Bromodomain-containing protein 4; test: Induction of BRD4 degradation in human MDA-MB-231 cells assessed as decrease in BET half life at 50 ug/ml incubated for 8 hrs by immunoblotting analysis; format: cell-based; details: dose 50.0 µg/ml
Procedure, shortened: (§4)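 MDA-MB-231 time-course. Cells given 50 µg/mL cycloheximide plus DMSO, or 50 µg/mL cycloheximide plus 10 µM compound. RIPA lysates immunoblotted for BRD2, BRD3 and BRD4 with GAPDH as control.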

[19] = biological target: Bromodomain-containing protein 2 (Homo sapiens, UniProt P25440); test: Induction of BRD2 degradation in human MDA-MB-231 cells assessed as decrease in BET half life at 50 ug/ml incubated for 8 hrs by immunoblotting analysis; format: cell-based; details: dose 50.0 µg/ml
Procedure, shortened: as §4

[20] = biological target: T1, Bromodomain-containing protein 3; test: Induction of BRD3 degradation in human MDA-MB-231 cells assessed as decrease in BET half life at 50 ug/ml incubated for 8 hrs by immunoblotting analysis; format: cell-based; details: dose 50.0 µg/ml
Procedure, shortened: as §4
Target sequence in this assay (Q15059 2-726 limits assumed): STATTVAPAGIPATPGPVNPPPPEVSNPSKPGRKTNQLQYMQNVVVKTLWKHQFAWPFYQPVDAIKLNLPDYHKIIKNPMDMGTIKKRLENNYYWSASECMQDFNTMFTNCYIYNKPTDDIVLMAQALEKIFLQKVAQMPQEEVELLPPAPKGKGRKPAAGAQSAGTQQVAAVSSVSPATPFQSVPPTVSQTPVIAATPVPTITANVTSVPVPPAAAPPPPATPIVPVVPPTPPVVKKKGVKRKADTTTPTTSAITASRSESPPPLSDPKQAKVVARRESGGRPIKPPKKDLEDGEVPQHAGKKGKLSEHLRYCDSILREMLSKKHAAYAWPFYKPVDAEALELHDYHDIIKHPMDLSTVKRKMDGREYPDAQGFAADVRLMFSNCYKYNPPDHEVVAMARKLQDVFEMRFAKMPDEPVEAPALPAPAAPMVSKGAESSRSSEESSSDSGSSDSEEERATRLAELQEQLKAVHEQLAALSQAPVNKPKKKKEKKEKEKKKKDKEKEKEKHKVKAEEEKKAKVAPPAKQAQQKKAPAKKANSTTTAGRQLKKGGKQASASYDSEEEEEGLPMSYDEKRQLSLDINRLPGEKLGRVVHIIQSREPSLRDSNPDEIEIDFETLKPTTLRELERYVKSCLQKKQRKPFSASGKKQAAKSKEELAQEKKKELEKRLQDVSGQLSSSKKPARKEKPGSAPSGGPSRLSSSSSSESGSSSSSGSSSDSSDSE

[21] = biological target: T1, Bromodomain-containing protein 3; test: Induction of BRD3 degradation in human PC-3 cells incubated for 16 hrs by immunoblotting analysis; format: cell-based
Procedure, shortened: (§5)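 MDA-MB-231 or PC-3 cells at 50% confluence in DMEM/10% FBS/pen-strep, treated 16 h with doses falling tenfold from 10 µM to 1 nM. RIPA lysates immunoblotted for BRD2, BRD3 and BRD4 with GAPDH as control. DC50 derived from band densitometry. SEM, n = 2.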
Target sequence in this assay (Q15059 2-726 limits assumed): as above

[22] = biological target: T2, Bromodomain-containing protein 4; test: Induction of BRD4 degradation in human PC-3 cells incubated for 16 hrs by immunoblotting analysis; format: cell-based
Procedure, shortened: as §5

Bromodomain-containing protein 2, sequence (P25440 whole entry, looked up): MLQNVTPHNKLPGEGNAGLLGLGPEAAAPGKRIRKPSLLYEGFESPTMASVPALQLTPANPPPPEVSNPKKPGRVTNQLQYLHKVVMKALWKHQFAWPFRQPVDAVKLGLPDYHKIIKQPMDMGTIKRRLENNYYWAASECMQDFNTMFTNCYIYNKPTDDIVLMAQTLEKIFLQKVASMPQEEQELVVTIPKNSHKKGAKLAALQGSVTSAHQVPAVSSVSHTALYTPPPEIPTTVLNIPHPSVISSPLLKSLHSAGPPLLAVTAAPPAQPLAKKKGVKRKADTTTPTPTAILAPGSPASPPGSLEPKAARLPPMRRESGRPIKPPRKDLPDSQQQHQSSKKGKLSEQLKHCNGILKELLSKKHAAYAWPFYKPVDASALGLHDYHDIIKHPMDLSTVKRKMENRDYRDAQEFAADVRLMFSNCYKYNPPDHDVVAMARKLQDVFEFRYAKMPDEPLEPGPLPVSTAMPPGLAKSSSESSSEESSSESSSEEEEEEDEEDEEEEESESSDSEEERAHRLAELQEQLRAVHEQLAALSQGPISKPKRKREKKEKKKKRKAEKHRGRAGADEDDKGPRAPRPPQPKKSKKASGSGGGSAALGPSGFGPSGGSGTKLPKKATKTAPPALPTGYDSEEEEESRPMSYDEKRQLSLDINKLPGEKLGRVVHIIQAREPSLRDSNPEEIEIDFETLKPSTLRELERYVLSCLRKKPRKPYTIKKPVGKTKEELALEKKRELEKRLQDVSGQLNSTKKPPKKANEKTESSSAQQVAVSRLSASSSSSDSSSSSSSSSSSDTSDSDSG

SMILES	EC50 [3]	EC50 (VCaP [5])	EC50 at 72 h [6]	EC50 (PC-3 [8])	EC50 (LNCaP)	IC50 [12]	IC50 [13]	IC50 [14]	IC50 [15]	further results
Cc1sc2c(c1C)C(c1ccc(Cl)cc1)=N[C@@H](CC(=O)OC(C)(C)C)c1nnc(C)n1-2	230 nM	160 nM	> 2000 nM	> 2000 nM	162 nM					EC50 (DU-145): > 2 µM; Activity (VCaP [1]): Active; Activity (VCaP [2]): Dose-Dependent Effect; Activity (VCaP [4]): inactive; Activity (VCaP [7]): inactive; Activity (VCaP [9]): Active; Activity (VCaP [10]): inactive; Activity (VCaP [11]): inactive
CC(=O)OC[C@]12CC[C@H]3[C@@H](CC=C4CC=CC(=O)[C@@]43C)[C@]1(O)CC[C@@]2(O)[C@@](C)(O)[C@H]1CC(C)=C(C)C(=O)O1	70 nM		> 3000 nM	130 nM	130 nM	15.8 µM	18 nM	3.92 µM	19.3 nM	
CC1=C(CO)C[C@H]([C@](C)(O)[C@]2(O)CC[C@@]3(O)[C@@H]4C[C@H]5O[C@]56CC=CC(=O)[C@]6(C)[C@H]4CC[C@]23C)OC1=O		1110 nM		2900 nM	2780 nM	> 20 µM	736 nM	> 20 µM	281 nM	EC50 (DU-145): > 5 µM; EC50 at 72 h [16]: > 5 µM
Cc1sc2c(c1C)C(c1ccc(Cl)cc1)=N[C@@H](CC(=O)NCCCCNC(=O)COc1cccc3c1C(=O)N(C1CCC(=O)NC1=O)C3=O)c1nnc(C)n1-2 (stereo partly specified)										EC50 (PC-3 [17]): 50 nM
CC1=C(C)C(=O)O[C@@H]([C@](C)(O)[C@]2(O)CC[C@@]3(O)[C@@H]4C[C@H]5O[C@]56CC=CC(=O)[C@]6(C)[C@H]4CC[C@]23C)C1 [WITHANOLIDE E]	70 nM		> 10000 nM		60 nM	0.72 µM	2950 nM	1.52 µM	556 nM	
CC(=O)OC[C@]12CC[C@H]3[C@@H](C[C@H]4O[C@]45CC=CC(=O)[C@]35C)[C@]1(O)[C@@H](OC(C)=O)C[C@@]2(O)[C@@](C)(O)[C@H]1CC(C)=C(C)C(=O)O1				180 nM	1200 nM	6 µM	210 nM	14.8 µM	47.6 nM	EC50 at 72 h [16]: > 5 µM
C[C@@H]1C[C@@H]([C@H](O)CC2CC(=O)NC(=O)C2)C(=O)[C@@H](C)C1										Activity [18]: inactive; Activity [19]: inactive; Activity [20]: inactive
CC(=O)OC[C@]12CC[C@H]3[C@@H](C[C@H]4O[C@]45CCCC(=O)[C@]35C)[C@]1(O)CC[C@@]2(O)[C@@](C)(O)[C@H]1CC(C)=C(C)C(=O)O1		> 2000 nM		1100 nM		10.6 µM	235 nM	9.14 µM	60 nM	Activity [21]: inactive; Activity [22]: inactive
